Our source for the IC50 and Activity values is ChEMBL document CHEMBL5120742, “Multi-target weapons: diaryl-pyrazoline thiazolidinediones simultaneously targeting VEGFR-2 and HDAC cancer hallmarks” (RSC Med Chem, 2021).

One assay addresses Histone deacetylase 1 (Homo sapiens, UniProt Q13547). The experiment in a line: Inhibition of recombinant human C-terminal His6-FLAG-tagged HDAC1 (1 to end residues) expressed in sf9 insect cells using Boc-Lys(acetyl)-AMC as substrate incubated for 30 mins by fluorescence assay. A digest of the protocol:
(§1)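 Two-step fluorogenic assay with recombinant HDAC1, 2, 3 or 6. Deacetylation of Boc-Lys(acetyl)-AMC is followed by trypsin conversion of the deacetylated product to a fluorescent signal.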

The target of the next assay is Histone deacetylase 2 (Homo sapiens, UniProt Q92769). As to the kind of experiment: Inhibition of recombinant human HDAC2 Boc-Lys(acetyl)-AMC as substrate incubated for 30 mins by fluorescence assay. A digest of the protocol: as §1
Sequence of Histone deacetylase 2 (Q92769 whole entry): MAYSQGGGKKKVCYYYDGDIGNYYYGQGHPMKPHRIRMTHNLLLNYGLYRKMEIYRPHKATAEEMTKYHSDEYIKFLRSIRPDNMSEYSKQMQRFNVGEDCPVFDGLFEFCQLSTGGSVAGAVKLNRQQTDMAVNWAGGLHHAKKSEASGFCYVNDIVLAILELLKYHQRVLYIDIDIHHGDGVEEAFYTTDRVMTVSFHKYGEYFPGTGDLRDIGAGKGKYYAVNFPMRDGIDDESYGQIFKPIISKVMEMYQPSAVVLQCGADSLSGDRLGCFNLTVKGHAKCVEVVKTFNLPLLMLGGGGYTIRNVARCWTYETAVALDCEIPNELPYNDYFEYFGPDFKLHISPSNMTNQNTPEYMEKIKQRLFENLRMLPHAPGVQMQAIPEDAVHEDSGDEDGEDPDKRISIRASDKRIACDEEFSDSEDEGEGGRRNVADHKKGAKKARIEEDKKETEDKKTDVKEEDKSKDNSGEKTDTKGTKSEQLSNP
In assay [1] the target is T1, Protein deacetylase HDAC6 (Homo sapiens, UniProt Q9UBN7).
T1 sequence (Q9UBN7 whole entry): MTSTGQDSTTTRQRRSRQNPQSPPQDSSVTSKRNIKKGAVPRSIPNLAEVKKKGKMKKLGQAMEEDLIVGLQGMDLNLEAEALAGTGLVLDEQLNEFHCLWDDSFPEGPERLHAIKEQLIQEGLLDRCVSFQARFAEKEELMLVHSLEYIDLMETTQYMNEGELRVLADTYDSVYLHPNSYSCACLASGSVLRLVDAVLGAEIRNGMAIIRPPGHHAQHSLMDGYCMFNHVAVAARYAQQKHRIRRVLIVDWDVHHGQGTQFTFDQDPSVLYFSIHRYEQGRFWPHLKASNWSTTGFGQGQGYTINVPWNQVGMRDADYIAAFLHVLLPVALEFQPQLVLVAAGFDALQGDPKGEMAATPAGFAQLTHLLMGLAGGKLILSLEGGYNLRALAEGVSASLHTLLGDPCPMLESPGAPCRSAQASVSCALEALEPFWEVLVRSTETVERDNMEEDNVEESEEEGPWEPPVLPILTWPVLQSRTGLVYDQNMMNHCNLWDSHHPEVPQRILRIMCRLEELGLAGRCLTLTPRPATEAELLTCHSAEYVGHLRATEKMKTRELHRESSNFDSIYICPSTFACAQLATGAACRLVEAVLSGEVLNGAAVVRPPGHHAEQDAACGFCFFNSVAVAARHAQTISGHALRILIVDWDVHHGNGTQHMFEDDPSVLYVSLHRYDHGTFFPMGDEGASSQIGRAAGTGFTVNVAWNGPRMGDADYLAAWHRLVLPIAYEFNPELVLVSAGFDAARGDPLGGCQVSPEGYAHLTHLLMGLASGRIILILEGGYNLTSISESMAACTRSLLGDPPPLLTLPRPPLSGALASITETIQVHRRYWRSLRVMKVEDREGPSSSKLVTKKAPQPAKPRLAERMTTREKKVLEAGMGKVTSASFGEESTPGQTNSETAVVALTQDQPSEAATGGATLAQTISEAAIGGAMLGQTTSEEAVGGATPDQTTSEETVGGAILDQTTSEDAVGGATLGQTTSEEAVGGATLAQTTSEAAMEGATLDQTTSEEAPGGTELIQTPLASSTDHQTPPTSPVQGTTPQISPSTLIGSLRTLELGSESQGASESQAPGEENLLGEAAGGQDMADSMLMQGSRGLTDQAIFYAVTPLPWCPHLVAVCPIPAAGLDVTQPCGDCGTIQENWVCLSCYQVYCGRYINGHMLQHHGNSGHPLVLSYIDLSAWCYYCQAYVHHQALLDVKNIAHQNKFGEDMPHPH
As to the kind of experiment: Inhibition of recombinant human HDAC6 using Boc-Lys(acetyl)-AMC as substrate incubated for 30 mins by fluorescence assay. A digest of the protocol:
as §1

Assay [2] deals with Histone deacetylase 3/Nuclear receptor corepressor 2 (HDAC3/NCoR2) (Homo sapiens, UniProt O15379). The experiment in a line: Inhibition of C-terminal His-tagged recombinant human HDAC3 (1 to 428 residues)/N-terminal GST-tagged recombinant human NCoR2 (395 to 489 residues) co-expressed in baculovirus infected Sf9 cells using Boc-Lys(acetyl)-AMC as substrate incubated for 30 mins by fluorescence assay. A digest of the protocol:
as §1

In assay [3] the target is T2, Histone deacetylase 4 (Homo sapiens, UniProt P56524). The experiment in a line: Inhibition of recombinant human N-terminal His6-SUMO-tagged C-terminal SII-tagged HDAC4 expressed in Escherichia coli (BL21) DE3 pLysS cells assessed as residual activity at 50 uM using BocLys(trifluoroacetyl)-AMC as substrate incubated for 30 mins by fluorescence assay relative to control. A digest of the protocol:
(§2)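 Catalytic-domain HDAC4 (His6-SUMO/SII-tagged) and full-length codon-optimized human HDAC8 were expressed in E. coli BL21 DE3 pLysS from pET14b. Both were assayed in a two-step fluorogenic format with Boc-Lys(trifluoroacetyl)-AMC, followed by trypsin development. Compounds were screened first at 50 µM for residual activity.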

Assay [4] concerns the target T2, Histone deacetylase 4. As to the kind of experiment: Inhibition of recombinant human N-terminal His6-SUMO-tagged C-terminal SII-tagged HDAC4 expressed in Escherichia coli (BL21) DE3 pLysS cells using BocLys(trifluoroacetyl)-AMC as substrate incubated for 30 mins by fluorescence assay. A digest of the protocol: as §2
The next assay addresses T3, Histone deacetylase 8 (Homo sapiens, UniProt Q9BY41).
T3 sequence (Q9BY41 whole entry): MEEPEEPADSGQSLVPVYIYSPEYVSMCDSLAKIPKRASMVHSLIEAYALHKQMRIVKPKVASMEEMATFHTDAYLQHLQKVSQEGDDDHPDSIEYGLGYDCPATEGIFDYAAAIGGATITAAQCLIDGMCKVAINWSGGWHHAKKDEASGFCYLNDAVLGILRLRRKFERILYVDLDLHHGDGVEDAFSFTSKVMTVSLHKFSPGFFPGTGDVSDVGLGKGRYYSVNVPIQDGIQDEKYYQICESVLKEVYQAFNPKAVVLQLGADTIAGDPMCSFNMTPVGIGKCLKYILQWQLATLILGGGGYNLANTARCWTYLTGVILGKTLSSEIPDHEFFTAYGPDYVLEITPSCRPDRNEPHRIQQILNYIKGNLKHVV
The experiment in a line: Inhibition of recombinant human N-terminal His6-SUMO-tagged C-terminal SII-tagged HDAC8 expressed in Escherichia coli (BL21) DE3 pLysS cells using BocLys(trifluoroacetyl)-AMC as substrate incubated for 30 mins by fluorescence assay. A digest of the protocol: as §2

For assay [5], the target named is T4, Histone deacetylase 8 (Homo sapiens) (UniProt Q9BY41).
T4 sequence (whole entry): T3 sequence (Q9BY41 whole entry)
The experiment in a line: Inhibition of recombinant human N-terminal His6-SUMO-tagged C-terminal SII-tagged HDAC8 expressed in Escherichia coli (BL21) DE3 pLysS cells assessed as residual activity at 50 uM using BocLys(trifluoroacetyl)-AMC as substrate incubated for 30 mins by fluorescence assay relative to control. A digest of the protocol:
as §2

T2 sequence (P56524 whole entry): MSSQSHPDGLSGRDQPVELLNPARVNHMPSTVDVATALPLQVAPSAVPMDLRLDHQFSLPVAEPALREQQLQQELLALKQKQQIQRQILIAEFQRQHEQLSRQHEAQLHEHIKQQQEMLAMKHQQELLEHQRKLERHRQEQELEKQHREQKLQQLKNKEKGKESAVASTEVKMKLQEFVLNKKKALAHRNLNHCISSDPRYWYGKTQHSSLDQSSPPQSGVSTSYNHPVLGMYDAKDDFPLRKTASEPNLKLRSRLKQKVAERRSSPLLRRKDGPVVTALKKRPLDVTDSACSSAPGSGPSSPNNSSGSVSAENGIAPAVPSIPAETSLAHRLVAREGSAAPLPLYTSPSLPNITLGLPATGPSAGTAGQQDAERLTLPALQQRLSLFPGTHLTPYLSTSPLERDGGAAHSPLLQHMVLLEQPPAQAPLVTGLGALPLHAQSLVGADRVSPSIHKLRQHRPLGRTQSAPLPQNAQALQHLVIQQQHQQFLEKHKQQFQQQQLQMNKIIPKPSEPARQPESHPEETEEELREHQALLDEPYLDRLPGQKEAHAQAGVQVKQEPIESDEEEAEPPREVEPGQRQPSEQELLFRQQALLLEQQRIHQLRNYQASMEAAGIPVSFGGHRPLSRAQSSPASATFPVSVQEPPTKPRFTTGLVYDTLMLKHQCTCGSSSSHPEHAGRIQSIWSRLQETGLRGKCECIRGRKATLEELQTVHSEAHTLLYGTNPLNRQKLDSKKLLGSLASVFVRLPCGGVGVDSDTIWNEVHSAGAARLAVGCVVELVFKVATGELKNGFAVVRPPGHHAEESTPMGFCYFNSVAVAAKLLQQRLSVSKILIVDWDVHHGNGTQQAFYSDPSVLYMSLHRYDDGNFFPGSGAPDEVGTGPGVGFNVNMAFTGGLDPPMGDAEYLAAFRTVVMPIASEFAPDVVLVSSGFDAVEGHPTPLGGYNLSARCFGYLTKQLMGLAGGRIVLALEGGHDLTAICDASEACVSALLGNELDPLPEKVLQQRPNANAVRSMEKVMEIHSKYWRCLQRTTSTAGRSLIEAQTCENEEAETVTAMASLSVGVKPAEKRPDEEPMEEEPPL
Sequence of Histone deacetylase 3/Nuclear receptor corepressor 2 (HDAC3/NCoR2) (O15379 whole entry, the tested form may be a part): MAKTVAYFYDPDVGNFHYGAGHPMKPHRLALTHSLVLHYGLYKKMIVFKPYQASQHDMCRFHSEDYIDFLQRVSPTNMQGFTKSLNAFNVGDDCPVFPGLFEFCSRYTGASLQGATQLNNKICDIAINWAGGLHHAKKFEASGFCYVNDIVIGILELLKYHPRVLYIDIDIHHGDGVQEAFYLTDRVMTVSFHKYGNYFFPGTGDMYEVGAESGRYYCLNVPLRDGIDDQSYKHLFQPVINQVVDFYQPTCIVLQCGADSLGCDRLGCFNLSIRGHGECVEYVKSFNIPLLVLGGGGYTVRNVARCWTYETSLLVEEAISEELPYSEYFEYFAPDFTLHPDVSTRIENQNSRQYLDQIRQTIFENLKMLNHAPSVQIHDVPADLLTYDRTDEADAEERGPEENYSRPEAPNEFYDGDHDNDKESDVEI
Sequence of Histone deacetylase 3/Nuclear receptor corepressor 2 (HDAC3/NCoR2) (Q9Y618 whole entry, further chain, the tested form may be a part): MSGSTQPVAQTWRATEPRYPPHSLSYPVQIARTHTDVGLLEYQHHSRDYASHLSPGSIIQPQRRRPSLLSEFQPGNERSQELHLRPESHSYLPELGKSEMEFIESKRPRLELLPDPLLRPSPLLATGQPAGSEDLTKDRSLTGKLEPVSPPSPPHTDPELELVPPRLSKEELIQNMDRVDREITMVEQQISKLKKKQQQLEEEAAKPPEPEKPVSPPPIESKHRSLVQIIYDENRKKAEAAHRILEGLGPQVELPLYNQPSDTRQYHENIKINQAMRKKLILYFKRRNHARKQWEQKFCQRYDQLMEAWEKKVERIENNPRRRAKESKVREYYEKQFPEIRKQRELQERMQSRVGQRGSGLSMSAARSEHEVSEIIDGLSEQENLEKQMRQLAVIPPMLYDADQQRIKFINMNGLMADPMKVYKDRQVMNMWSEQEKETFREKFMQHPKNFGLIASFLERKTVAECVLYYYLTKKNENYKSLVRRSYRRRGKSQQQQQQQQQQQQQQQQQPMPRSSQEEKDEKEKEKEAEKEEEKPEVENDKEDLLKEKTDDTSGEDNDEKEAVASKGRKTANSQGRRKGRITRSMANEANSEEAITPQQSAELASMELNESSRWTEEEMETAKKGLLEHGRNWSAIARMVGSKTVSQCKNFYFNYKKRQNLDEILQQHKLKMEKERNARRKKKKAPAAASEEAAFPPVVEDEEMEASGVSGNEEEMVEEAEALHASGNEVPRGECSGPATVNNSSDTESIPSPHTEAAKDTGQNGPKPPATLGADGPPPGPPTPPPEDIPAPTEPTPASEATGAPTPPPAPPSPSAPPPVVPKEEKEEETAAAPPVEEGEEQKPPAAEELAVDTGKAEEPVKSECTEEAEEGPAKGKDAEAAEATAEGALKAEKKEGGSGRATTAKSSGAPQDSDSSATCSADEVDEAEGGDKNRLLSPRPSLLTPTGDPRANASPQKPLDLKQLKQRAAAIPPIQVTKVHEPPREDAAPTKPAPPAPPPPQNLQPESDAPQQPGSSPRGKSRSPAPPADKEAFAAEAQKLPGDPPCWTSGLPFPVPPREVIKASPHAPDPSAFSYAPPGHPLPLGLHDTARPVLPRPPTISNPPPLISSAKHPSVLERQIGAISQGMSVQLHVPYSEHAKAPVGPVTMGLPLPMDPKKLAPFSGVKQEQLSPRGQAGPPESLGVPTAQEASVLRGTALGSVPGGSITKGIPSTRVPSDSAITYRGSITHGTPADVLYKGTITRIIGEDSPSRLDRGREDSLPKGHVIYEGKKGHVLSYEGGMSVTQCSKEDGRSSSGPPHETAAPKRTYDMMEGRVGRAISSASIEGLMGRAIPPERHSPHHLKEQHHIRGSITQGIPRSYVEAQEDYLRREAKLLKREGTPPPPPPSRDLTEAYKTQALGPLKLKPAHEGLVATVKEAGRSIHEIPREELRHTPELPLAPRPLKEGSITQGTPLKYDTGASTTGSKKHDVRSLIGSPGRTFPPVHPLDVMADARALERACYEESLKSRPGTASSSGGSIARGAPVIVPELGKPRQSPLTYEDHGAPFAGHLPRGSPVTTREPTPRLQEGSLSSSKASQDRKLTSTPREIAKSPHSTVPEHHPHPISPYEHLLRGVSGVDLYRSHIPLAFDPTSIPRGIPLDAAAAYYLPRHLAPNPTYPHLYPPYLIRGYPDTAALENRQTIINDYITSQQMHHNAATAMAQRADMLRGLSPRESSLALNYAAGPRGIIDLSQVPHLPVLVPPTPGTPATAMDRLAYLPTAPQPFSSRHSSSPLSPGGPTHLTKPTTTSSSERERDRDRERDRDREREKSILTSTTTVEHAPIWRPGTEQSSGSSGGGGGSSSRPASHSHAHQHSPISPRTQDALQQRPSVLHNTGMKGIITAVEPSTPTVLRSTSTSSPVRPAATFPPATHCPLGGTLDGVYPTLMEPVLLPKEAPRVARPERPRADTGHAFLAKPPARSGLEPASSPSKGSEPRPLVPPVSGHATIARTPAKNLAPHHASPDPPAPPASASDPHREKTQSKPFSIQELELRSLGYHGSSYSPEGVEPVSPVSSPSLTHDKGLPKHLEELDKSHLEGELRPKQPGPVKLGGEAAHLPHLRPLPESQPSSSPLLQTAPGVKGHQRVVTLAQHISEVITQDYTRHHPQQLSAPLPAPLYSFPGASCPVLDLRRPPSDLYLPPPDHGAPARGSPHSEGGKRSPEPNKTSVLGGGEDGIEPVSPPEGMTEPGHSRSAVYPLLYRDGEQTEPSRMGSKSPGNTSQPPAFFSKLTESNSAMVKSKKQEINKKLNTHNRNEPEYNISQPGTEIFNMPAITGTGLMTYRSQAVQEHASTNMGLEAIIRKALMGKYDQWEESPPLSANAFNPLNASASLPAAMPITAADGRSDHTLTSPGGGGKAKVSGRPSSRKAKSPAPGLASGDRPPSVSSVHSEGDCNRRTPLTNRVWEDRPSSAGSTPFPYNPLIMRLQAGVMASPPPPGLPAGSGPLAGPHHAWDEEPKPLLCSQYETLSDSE
Sequence of Histone deacetylase 1 (Q13547 whole entry): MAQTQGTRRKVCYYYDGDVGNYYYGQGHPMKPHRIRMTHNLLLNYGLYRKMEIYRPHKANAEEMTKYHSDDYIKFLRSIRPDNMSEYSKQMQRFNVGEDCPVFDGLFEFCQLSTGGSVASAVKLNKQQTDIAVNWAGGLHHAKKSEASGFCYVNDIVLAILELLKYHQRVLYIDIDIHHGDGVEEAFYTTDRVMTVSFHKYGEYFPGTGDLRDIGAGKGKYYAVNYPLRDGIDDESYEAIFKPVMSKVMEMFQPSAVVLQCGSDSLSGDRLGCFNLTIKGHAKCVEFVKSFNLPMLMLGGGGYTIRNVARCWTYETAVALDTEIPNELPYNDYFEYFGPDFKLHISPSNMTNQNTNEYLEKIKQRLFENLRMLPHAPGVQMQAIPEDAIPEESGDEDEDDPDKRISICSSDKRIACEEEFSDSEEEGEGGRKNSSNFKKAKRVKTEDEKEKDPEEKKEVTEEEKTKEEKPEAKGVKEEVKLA

As usually defined, the IC50 is the point on the concentration scale where inhibition reaches its midpoint. `O=C1NC(=O)/C(=C\c2ccc(OCC(=O)N3N=C(c4ccccc4)CC3c3ccc(Cl)c(Cl)c3)cc2)S1` (centres undefined): the IC50 on Histone deacetylase 1 was 4.9 µM; at Histone deacetylase 2 it was 13 µM; in assay [1], 39 µM; in assay [2], 9.1 µM; at Histone deacetylase 4 [4] it was 0.7 µM; on Histone deacetylase 8 it was 10 µM. The Activity worked out at 5.9% at Histone deacetylase 4 [3] and 9.4% in assay [5].
In the case of `O=C1NC(=O)/C(=C\c2ccc(OCC(=O)N3N=C(c4ccc(F)cc4)CC3c3ccco3)cc2)S1` (centres undefined), the IC50 on Histone deacetylase 1 was over 50 µM; on Histone deacetylase 2 it was over 50 µM; in assay [1], 7.6 µM; in assay [2], over 50 µM; at Histone deacetylase 4 [4] it was 0.88 µM; on Histone deacetylase 8, over 50 µM. For the same compound, the Activity on Histone deacetylase 4 [3] is 36%; in assay [5], 45%.
Turning to `O=C1NC(=O)/C(=C\c2ccc(OCC(=O)N3N=C(c4ccc(F)cc4)CC3c3ccc(Cl)c(Cl)c3)cc2)S1` (centres undefined), the IC50 was found to be 11 µM at Histone deacetylase 1; 21 µM on Histone deacetylase 2; 13 µM in assay [1]; 11 µM in assay [2]; 0.8 µM on Histone deacetylase 4 [4]; 25 µM on Histone deacetylase 8. Moreover, the Activity on Histone deacetylase 4 [3] turned out to be 13%; in assay [5], 22%.
